Reference: ChEMBL document CHEMBL1629705, “PSI-7851, a pronucleotide of beta-D-2'-deoxy-2'-fluoro-2'-C-methyluridine monophosphate, is a potent and pan-genotype inhibitor of hepatitis C virus replication” (Antimicrob Agents Chemother, 2010)
The source made the active and inactive calls. The calls are words filed in the database; no cut-off is given here.

Experiments:
Hepatitis C virus [1] = test: Antiviral activity against Hepatitis C virus H77 harboring Htat protein assessed as viral RNA level by quantitative real-time PCR; type: functional, organism-based, Hepacivirus hominis; settings: genotype 1a H77
Hepatitis C virus [2] = test: Antiviral activity against Hepatitis C virus JFH1 assessed as viral RNA level by quantitative real-time PCR; type: functional, organism-based, Hepacivirus hominis; settings: JFH-1
HepG2 = test: Mitochondrial toxicity in human HepG2 cells assessed as effect on mitochondrial cytochrome c oxidase subunit 2 gene level up to 100 uM after 14 days by real-time PCR assay; type: cell-based; settings: hepg2, 336 h
Outline: (§1)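 HepG2 or CEM cells incubated 14 days with compound up to 100 μM, ddC as control. Medium and compound replenished on days 7 and 11. Mitochondrial COXII gene and nuclear rDNA measured by multiplex quantitative RT-PCR.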

CCRF-CEM = test: Mitochondrial toxicity in human CEM cells assessed as effect on mitochondrial cytochrome c oxidase subunit 2 gene level up to 100 uM after 14 days by quantitative real-time PCR assay; type: cell-based; settings: 336 h; outline: as §1
Hepatitis C virus [3] = test: Antiviral activity against Hepatitis C virus harboring NS5B polymerase S282T mutant gene infected in human HuH7 cells by luciferase-based replicon assay; type: functional, Hepacivirus hominis; settings: Huh-7
Hepatitis C virus [4] = test: Antiviral activity against Hepatitis C virus assessed as log reduction in viral RNA at 0.1 uM after 3 weeks; type: functional, Hepacivirus hominis
Outline: (§2)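 ET-lunet replicon cells seeded at 1 × 10^5/well without G418, treated at 0.1, 1 or 2 μM (final DMSO 0.5%). Passaged 1:3–1:4 every 3–4 days for 3 weeks with fresh compound. Then compound withdrawn and cells grown 3 more weeks in 0.25 mg/ml G418. HCV RNA by RT-PCR (ΔΔCt vs rRNA and DMSO controls, log change). Colonies fixed in formaldehyde and stained with crystal violet at 6 weeks.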

Hepatitis C virus [5] = test: Antiviral activity against Hepatitis C virus assessed as log reduction in viral RNA at 1 uM after 3 weeks; type: functional, Hepacivirus hominis; outline: as §2
Hepatitis C virus [6] = test: Antiviral activity against Hepatitis C virus assessed as inhibition of viral rebound at 2 uM after 3 weeks in presence of G418; type: functional, organism-based; settings: Hepacivirus hominis
Outline: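 ET-lunet replicon cells, 1 × 10^5/well, no G418, with compound at 0.1, 1 or 2 μM (final DMSO 0.5%). Passaged 1:3 or 1:4 every 3–4 days for 3 weeks with fresh compound, then 3 more weeks with 0.25 mg/ml G418 and no inhibitor. HCV RNA by RT-PCR normalized to rRNA (ΔΔCt vs DMSO) at each passage. Crystal violet colony staining at 6 weeks.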

[7] = target: T1, DNA polymerase alpha catalytic subunit (Homo sapiens, UniProt P09884); test: Inhibition of human DNA polymerase alpha assessed as incorporation of [alpha-32P]dCTP up to 1mM preincubated for 30 mins by whatman DE81 paper binding assay
T1 sequence (P09884 whole entry): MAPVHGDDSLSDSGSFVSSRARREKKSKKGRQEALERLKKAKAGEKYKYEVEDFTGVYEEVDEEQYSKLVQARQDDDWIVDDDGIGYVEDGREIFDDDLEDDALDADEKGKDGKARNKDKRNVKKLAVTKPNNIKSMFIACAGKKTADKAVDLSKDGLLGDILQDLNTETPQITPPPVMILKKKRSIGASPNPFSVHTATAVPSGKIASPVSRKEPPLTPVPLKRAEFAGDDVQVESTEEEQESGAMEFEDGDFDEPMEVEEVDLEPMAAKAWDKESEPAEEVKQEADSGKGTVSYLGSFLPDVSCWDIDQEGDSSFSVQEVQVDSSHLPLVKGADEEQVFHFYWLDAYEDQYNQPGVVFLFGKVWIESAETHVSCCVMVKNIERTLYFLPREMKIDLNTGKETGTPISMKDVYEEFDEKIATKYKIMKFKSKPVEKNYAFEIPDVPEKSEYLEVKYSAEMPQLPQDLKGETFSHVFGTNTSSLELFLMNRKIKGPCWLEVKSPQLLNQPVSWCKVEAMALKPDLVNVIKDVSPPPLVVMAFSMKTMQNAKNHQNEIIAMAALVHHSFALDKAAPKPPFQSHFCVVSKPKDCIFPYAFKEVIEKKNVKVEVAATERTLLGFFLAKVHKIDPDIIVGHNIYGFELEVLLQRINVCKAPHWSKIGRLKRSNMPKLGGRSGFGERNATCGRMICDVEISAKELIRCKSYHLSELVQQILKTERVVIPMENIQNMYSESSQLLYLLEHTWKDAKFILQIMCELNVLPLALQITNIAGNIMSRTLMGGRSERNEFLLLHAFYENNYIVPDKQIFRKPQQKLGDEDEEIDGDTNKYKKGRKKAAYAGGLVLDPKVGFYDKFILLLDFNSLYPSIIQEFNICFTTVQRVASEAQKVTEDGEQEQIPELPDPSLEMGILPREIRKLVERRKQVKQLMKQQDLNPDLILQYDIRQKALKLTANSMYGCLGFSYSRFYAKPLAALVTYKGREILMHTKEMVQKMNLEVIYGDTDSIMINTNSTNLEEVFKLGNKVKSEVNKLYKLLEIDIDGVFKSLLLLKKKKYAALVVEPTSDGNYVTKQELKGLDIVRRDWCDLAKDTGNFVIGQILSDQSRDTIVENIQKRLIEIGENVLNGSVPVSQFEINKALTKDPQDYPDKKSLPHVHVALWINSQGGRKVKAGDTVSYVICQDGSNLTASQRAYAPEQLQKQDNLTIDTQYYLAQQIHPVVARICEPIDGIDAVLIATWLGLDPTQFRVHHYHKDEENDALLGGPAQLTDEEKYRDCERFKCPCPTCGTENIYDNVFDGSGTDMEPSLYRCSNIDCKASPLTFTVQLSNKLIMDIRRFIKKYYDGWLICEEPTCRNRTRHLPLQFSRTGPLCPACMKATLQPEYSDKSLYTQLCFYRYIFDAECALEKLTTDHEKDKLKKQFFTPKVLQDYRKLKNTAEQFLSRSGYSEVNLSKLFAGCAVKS
Outline: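 Human DNA polymerase α (20 μg/ml) or γ (50 μg/ml) in 50 mM Tris pH 7.5, 50 mM NaCl, activated calf thymus DNA, 20 μM each dNTP, [α-32P]dCTP, 5 mM MgCl2. Nucleotide inhibitor up to 1 mM. 37°C, quenched with EDTA at 30 min. Product measured by DE81 paper binding; IC50 by nonlinear fit.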

Structure (SMILES)	EC50 (Hepatitis C virus [1]) [µM]	EC90 (Hepatitis C virus [1]) [µM]	EC50 (Hepatitis C virus [2]) [µM]	EC90 (Hepatitis C virus [2]) [µM]	Activity (HepG2)	Activity (CCRF-CEM)	EC90 (Hepatitis C virus [3]) [µM]	FC (Hepatitis C virus [4])	FC (Hepatitis C virus [5])	inhibition (Hepatitis C virus [6])	IC50 [7] [µM]
CC(C)OC(=O)[C@H](C)NP(=O)(OC[C@H]1O[C@@H](n2ccc(=O)[nH]c2=O)[C@](C)(F)[C@@H]1O)Oc1ccccc1 (stereo partly specified)	0.43	1.22	0.18	0.52	Non-toxic	Non-toxic	7.4	0.58	4	Active	
C[C@@]1(F)[C@H](O)[C@@H](COP(=O)(O)OP(=O)(O)OP(=O)(O)O)O[C@H]1n1ccc(=O)[nH]c1=O [GS-461203]											550
